Test results: ChEMBL document CHEMBL1137639, “Novel small-molecule inhibitors of transmissible gastroenteritis virus” (Antimicrob Agents Chemother, 2007)
Calls of active or inactive are those of the source. No cut-off for these calls is given here.

Tests used:
[1] = test system: Transmissible gastroenteritis virus; assay: Antiviral activity against Transmissible gastroenteritis virus TFI infected in swine testicle cells assessed as reduction of 3CL protease mRNA level at 5 uM after 6 hrs post infection by RT-PCR; type: functional; parameters: scale not given: the % may be the effect or the level left
Summary of the method: (§1)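 Viral RNA was extracted from lysates of TGEV-infected ST cells for SYBR green real-time RT-PCR, with primers for TGEV N protein or 3CLpro. Cycling was 50°C 2 min and 95°C 10 min, then 40 cycles of 95°C 15 s and 60°C 1 min. Levels were normalized to β-actin by the comparative CT method, with CT measured at least in triplicate.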

[2] = test system: Transmissible gastroenteritis virus; assay: Antiviral activity against Transmissible gastroenteritis virus TFI infected in swine testicle cells assessed as reduction of N protein mRNA level at 5 uM after 6 hrs post infection by RT-PCR; type: functional; parameters: scale not given: the % may be the effect or the level left; summary of the method: as §1
[3] = test system: Transmissible gastroenteritis virus; assay: Antiviral activity against Transmissible gastroenteritis virus TFI infected in swine testicle cells assessed as reduction of N protein mRNA level at 10 uM after 6 hrs post infection after 6 hrs post infection by RT-PCR; type: functional; parameters: scale not given: the % may be the effect or the level left; summary of the method: as §1
[4] = test system: Transmissible gastroenteritis virus; assay: Antiviral activity against Transmissible gastroenteritis virus TFI infected in swine testicle cells assessed as reduction of 3CL protease mRNA level at 10 uM after 6 hrs post infection by RT-PCR; type: functional; parameters: scale not given: the % may be the effect or the level left; summary of the method: as §1
[5] = test system: Transmissible gastroenteritis virus; assay: Antiviral activity against Transmissible gastroenteritis virus TFI infected in swine testicle cells assessed as reduction of N protein expression after 6 hrs post infection by Western blot analysis; type: functional, organism-based
Summary of the method: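 TGEV-infected ST cells were treated with compound at 0.3 to 10 µM. Lysates with equal total protein were separated by SDS-PAGE, transferred to nitrocellulose, probed with anti-TGEV N protein antibody, and detected by enhanced chemiluminescence. Three independent experiments were run.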

[6] = Cytotoxicity against swine testicle cells after 18 hrs; type: cell-based, Sus scrofa; details: pig
Summary of the method: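 ST cells in MEM with 10% fetal bovine serum were exposed to eight concentrations of compound for 18 h. GI50 was derived from the dose-response curves.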

[7] = test system: Transmissible gastroenteritis virus; assay: Antiviral activity against Transmissible gastroenteritis virus TFI infected in swine testicle cells assessed as protection against virus-induced caspase 3 activation at 5 uM after 18 hrs post infection; type: functional, organism-based
Summary of the method: (§2)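 TGEV-infected ST cells were treated with compound at 5 µM, and caspase activation was examined at 14 and 18 hpi. Lysates with equal total protein were run on SDS-PAGE and transferred to nitrocellulose. Blots were probed with anti-caspase-3 (β-actin antibody also used) and detected by enhanced chemiluminescence.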

[8] = test system: Transmissible gastroenteritis virus; assay: Antiviral activity against Transmissible gastroenteritis virus TFI infected in swine testicle cells assessed as protection against virus-induced cytopathic effect at 5 uM after 24 hrs post infection; type: functional, organism-based
Summary of the method: (§3)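 ST cell monolayers were inoculated with TGEV at MOI 5 and kept at 37°C under 5% CO2. Treatments were 5 µM compound, caspase inhibitor ZVAD-fmk at 100 µM as positive control, or 1% DMSO vehicle. At 18–24 hpi CPE was scored by microscopy as cell rounding, enlargement, syncytia and detachment. Two independent experiments were run.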

[9] = test system: Transmissible gastroenteritis virus; assay: Antiviral activity against Transmissible gastroenteritis virus TFI infected in swine testicle cells assessed as protection against virus-induced cytopathic effect at 5 uM after 18 hrs post infection; type: functional, organism-based; summary of the method: as §3
[10] = test system: Transmissible gastroenteritis virus; assay: Antiviral activity against Transmissible gastroenteritis virus TFI infected in swine testicle cells assessed as reduction of N protein mRNA level at 1 uM after 6 hrs post infection by RT-PCR; type: functional; parameters: scale not given: the % may be the effect or the level left; summary of the method: as §1
[11] = test system: Transmissible gastroenteritis virus; assay: Antiviral activity against Transmissible gastroenteritis virus TFI infected in swine testicle cells assessed as reduction of 3CL protease mRNA level at 1 uM after 6 hrs post infection by RT-PCR; type: functional; parameters: scale not given: the % may be the effect or the level left; summary of the method: as §1
[12] = target: Replicase polyprotein 1ab (Severe acute respiratory syndrome-related coronavirus, UniProt P0C6X7); assay: Inhibition of SARS Coronavirus 3C-like protease expressed in Escherichia coli
[13] = Inhibition of Transmissible gastroenteritis virus TFI recombinant GST-tagged 3C-like protease expressed in Escherichia coli BL21 (DE3)
Summary of the method: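 The TGEV strain TFI 3CLpro was expressed in E. coli BL21(DE3) as a GST fusion, purified on glutathione resin, and had the tag cleaved with PreScission protease. IC50 came from at least eight concentrations.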

[14] = test system: Transmissible gastroenteritis virus; assay: Antiviral activity against Transmissible gastroenteritis virus TFI infected in swine testicle cells assessed as inhibition of S and N protein expression treated 2 hrs before infection measured after 6 hrs post infection by indirect immunofluorescent assay; type: functional, organism-based; details: Alphacoronavirus 1, TFI
Summary of the method: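 ST cells, with or without a 2-h compound pretreatment, infected with TGEV at MOI 10. At 6 h they were fixed in 80% acetone and stained with mAbs to S and N protein, then FITC anti-mouse Ig for 60 min at room temperature. Fluorescence was read at ex 485/em 535 nm. Eight concentrations were tested, and EC50 was taken from dose-response curves.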

[15] = test system: Transmissible gastroenteritis virus; assay: Antiviral activity against Transmissible gastroenteritis virus TFI infected in swine testicle cells assessed as protection against virus-induced caspase 3 activation at 5 uM after 14 hrs post infection; type: functional, organism-based; summary of the method: as §2
[16] = test system: Transmissible gastroenteritis virus; assay: Antiviral activity against Transmissible gastroenteritis virus TFI infected in swine testicle cells assessed as protection against virus-induced cytopathic effect at 100 uM after 18 hrs post infection; type: functional, organism-based; summary of the method: as §3
[17] = test system: Transmissible gastroenteritis virus; assay: Antiviral activity against Transmissible gastroenteritis virus TFI infected in swine testicle cells assessed as protection against virus-induced cytopathic effect at 100 uM after 24 hrs post infection; type: functional, organism-based
[18] = test system: Transmissible gastroenteritis virus; assay: Antiviral activity against Transmissible gastroenteritis virus TFI infected in swine testicle cells assessed as reduction of 3CL protease mRNA level after 6 hrs post infection by RT-PCR; type: functional, organism-based; summary of the method: as §1
[19] = test system: Transmissible gastroenteritis virus; assay: Antiviral activity against Transmissible gastroenteritis virus TFI infected in swine testicle cells assessed as reduction of N protein mRNA level after 6 hrs post infection by RT-PCR; type: functional, organism-based; summary of the method: as §1

| Structure (SMILES) | Activity [1] [%] | Activity [2] [%] | Activity [3] [%] | Activity [4] [%] | Activity [5] | GI50 at 18 h [6] [µM] | Activity [7] | Activity [8] | Activity [9] | Activity [10] [%] | Activity [11] [%] | IC50 [12] [µM] | IC50 [13] [µM] | EC50 [14] [µM] | Activity [15] | Activity [16] | Activity [17] | Activity [18] | Activity [19] |
| --- | --- | --- | --- | --- | --- | --- | --- | --- | --- | --- | --- | --- | --- | --- | --- | --- | --- | --- | --- |
| CCN1C(c2ccccc2)=C(c2ccccc2)S/C1=C/C=C/c1sc2c3ccccc3ccc2[n+]1CC.[Cl-] | 1.2 | 3 | 0.4 | 0.2 | Dose-dependent effect | 18.1 | Active | Active | Active | 59.6 | 39.9 | 3.8 | 4.9 | 4.5 | Active | Active | Active | – | – |
| CCC(=C\c1sc2c3ccccc3ccc2[n+]1CC)/C=C1/Sc2cc(C)c(C)cc2N1CC | 0.5 | 1.3 | 1.1 | 0.3 | Dose-dependent effect | 21.3 | Active | Active | Active | 2.6 | 1.4 | 5.4 | 8 | 2.1 | Active | Active | Active | Dose-dependent effect | Dose-dependent effect |
| CCN1/C(=C\C=c2/s/c(=C\c3sc4ccccc4[n+]3CC)n(CC)c2=O)Sc2ccccc21 | – | – | – | – | – | > 50 | inactive | – | – | – | – | 10 | 2.2 | 17.4 | inactive | – | – | – | – |
| CCN1/C(=C\C=C\C2=CC(=C/c3sc4ccccc4[n+]3CC)/CC(C)C2)Sc2ccccc21 (configuration not stated) | 2.3 | 2.1 | 1.4 | 1.4 | Dose-dependent effect | > 50 | Active | Active | Active | 13.7 | 20.8 | 2 | 11.9 | 6.2 | Active | Active | Active | Dose-dependent effect | Dose-dependent effect |
| CCC(=C\c1sc2cc(C)c(C)cc2[n+]1CC)/C=C1/Sc2cc(/C=C/c3ccccc3)ccc2N1CC | – | – | – | – | – | – | Active | Active | Active | – | – | – | – | 1.8 | Active | Active | Active | – | – |
| C(/C1=C2Sc3ccccc3N2CC1)=C1\CC[n+]2c1sc1ccccc12 | – | – | – | – | – | > 50 | inactive | – | – | – | – | 10.5 | 2.2 | > 30 | inactive | – | – | – | – |
| CCC(/C=C1\Sc2cc(/C=C/c3ccccc3)ccc2N1CC)=C\c1sc2cc(C)c(C)cc2[n+]1CC | – | – | – | – | – | > 50 | – | – | – | – | – | 6.6 | – | – | – | – | – | – | – |
| CCN1/C(=C\C(=C/c2sc3ccccc3[n+]2CCCS(=O)(=O)[O-])OC)Sc2ccc(OC)cc21 | – | – | – | – | – | 13.1 | Active | Active | Active | – | – | 7.3 | 3.3 | 3 | Active | Active | Active | – | – |
| CCN1/C(=C\C=C\c2sc3ccc(-c4nc5ccccc5s4)cc3[n+]2CC)Sc2ccc(-c3nc4ccccc4s3)cc21 | – | – | – | – | – | > 50 | inactive | – | – | – | – | 2.5 | 2.1 | > 30 | inactive | – | – | – | – |
